System: MS2 coat protein
Test: apparent Kd, MS2 coat protein; higher = weaker binding; RNA-MaP array; FMN 200 µM where present
Summary of the method: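 Designs on Illumina sequencing-chip clusters, transcribed by stalled E. coli RNA polymerase, were exposed to SNAP-549-labelled MS2 coat protein in doubling steps from 0.7 or 1.5 nM up to 3 µM, without and then with constant ligand. The buffer held 100 mM Tris-HCl pH 7.5, 80 mM KCl, 4 mM MgCl2, BSA, DTT, yeast tRNA and Tween-20. Apparent Kd values are medians of filtered per-cluster binding-curve fits to green signal normalised to red-channel RNA signal and control-cluster median Fmax.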

[1] = designed as: OFF switch for flavin mononucleotide, no ligand
[2] = ligand present: flavin mononucleotide, designed as: OFF switch for flavin mononucleotide
[3] = designed as: ON switch for flavin mononucleotide, no ligand
[4] = ligand present: flavin mononucleotide, designed as: ON switch for flavin mononucleotide

| Sequence | apparent Kd [1] [nM] | apparent Kd [2] [nM] | apparent Kd [3] [nM] | apparent Kd [4] [nM] |
| --- | --- | --- | --- | --- |
| CUGAGCUCAGGAUAUACAUGAGGAUCACCCAUGUGUUCCUGCGACGUUAGUUGCACAUGUAGAAGGGAGUUCGG | 272 | 57.8 |  |  |
| CAUAUACAUGAGGAUCACCCAUGUUAGGAUAUGUUUUAACCGCGCGCAGGGUUAGUUGGCAGAAGGGAUCUGGG | 31.4 | 39 |  |  |
| GCUAUUGAUGUAGGAUAUGAUAUAGAAACUAUGUCAGAAGGACAUGAGGAUCACCCAUGUCAAUGGAUGGAGAGAAGAAAUGGC | 47.8 | 59.2 |  |  |
| CGACAUACGAUGGACGGAAACGUACAUGAGGAUCACCCAUGUAGAAGGCGAUCCGCAACGCGGAUUGAGGAUAUAUACCACACA | 19.2 | 17.8 |  |  |
| AUAAUGUAAGGAUAUCAGUCGACUAGCCUCGGCUAGUCGACUGAGAAGGUACAUGAGGAUCACCCAUGUGGUUC | 1130 | 484 |  |  |
| UAUUAGUUAGGAUAUACAUGAGGAUCACCCAUGUCACGGGUCCACUUGUCCUAUGCGUGUAGAAGGAGCGACCC | 19.5 | 20.8 |  |  |
| UGGUACAUCGGAGGAUAUCAUGUAGAGACAUGAGGAUCACCCAUGUCGAUGGAGACAUCGGAGAUUGAGAAGGCCGAUGUACCU |  |  | 109 | 22.2 |
| GUGGUCAGACAUGAGGAUCACCCAUGUGGAAUAAAUAAGGAACAGGAUAUCUAAUAUAGGAUAUAAGAGAAGGGUUGGUUGGUG |  |  | 81.7 | 93.6 |
| ACAUCUCGAGCCGACGGGAGAGUACAUGAGGAUCACCCAUGUGAGGAUAUCCCUGAGAAGACGGCGGAGAAGGCACUGGGUAGG | 6.33 | 10.4 |  |  |
| GUACUGUAGUGAGGAUAUACGAGUACGAUAGUACGGCGAUCCAUUUAUACAUGAGGAUCACCCAUGUAGAAGGCACUUCAGUAC | 6.09 | 61.6 |  |  |
| UCAUACAUGACAUGACAUGACAUGAGGAUCACCCAUGUUUACAAGGAUAUGUACAUGAAACAUGUACAGAAGGUGUAUUGGACU | 42.4 | 150 |  |  |
| AGGAAGUCAGGAUAUGCUGCUCGUCACUUGCGUGAUGAGUAGCAGAAGGGACAUGAGGAUCACCCAUGUAAAGA | 51.1 | 65.1 |  |  |
| GUCCUUAACGAGGAUAUCGGGCGGGUUUUUGUUUGAGAAGGUGUGACAUGAGGAUCACCCAUGUGGCGCGUGGG | 318 | 258 |  |  |
| AUAAAACAUGAGGAUCACCCAUGUAAGGAUAUGCGAAAAUAAAAUAAAAUAAAAUAAAGCAGAAGGUACAAAAA | 51 | 59.6 |  |  |
| UAUGUGUGAGGAUAUGGUAAAGAUAAGAUGAUGAAAGAACUCCAGAAGGCACAUGAGGAUCACCCAUGUAGAUA | 22.8 | 45.6 |  |  |
| GCAGGUUAAGUCAGGAUAUACCUAUGGAUACAUAGGUAGAAGGGACAUGAGGAUCACCCAUGUUCCUCACCUGC | 15.6 | 34.3 |  |  |
| GUGUACGUAGGAUAUGCUGGAAUCUAGCGAAGCUAGGUUCCACAUGAGGAUCACCCAUGUAGAAGGGCGUACAC | 182 | 47.1 |  |  |
| CGCAAGUAUACAUGAGGAUCACCCAUGUCAGAAAGGGUAAUCAGAAGGUACAAUUAGAGAUAGAGUAAGGAUAUGAAAUUUGCG |  |  | 750 | 274 |
| CUAAAAGUCGAGGAUAUGCACCGGCUUUUUGACGCAGAAGGCGACACAUGAGGAUCACCCAUGUCGGUACGCGA | 12.2 | 13 |  |  |
| AGAAUGGGCGAGAAGGGAGUACAUGAGGAUCACCCAUGUGGUUGAUGGUGCUCAGGAUAUCGAAGGACCAGGGAGCGUCUCUGG | 185 | 302 |  |  |
| GCACUCAAGUUAGGAUAUGGAUCGGAAAACGAUCCAGAAGGAAUAUGGGAACAUGAGGAUCACCCAUGUUCCAGAAACGAGUGC |  |  | 62.5 | 30.4 |
| UGUCCACAUGAGGAUCACCCAUGUCAGGAGGUGACAGGAUAUUGCGAAAAAAAAAAAAAGCAAGAAGGGUCUGAUU |  |  | 244 | 89.5 |
| AAAGAUGGAGGAUAUACAUGAGGAUCACCCAUGUAGAAAAAAAAUUGGGAAAAAGAAAGUAGAAGGCCAAAAAA | 41 | 91.1 |  |  |
| GGACGUCACAUCUACAUGAGGAUCACCCAUGUCUCUUGAUAUGAGGAUAUGUAUACGAAUCGUUUAUAGAAGGCAUGGACGUCC |  |  | 286 | 312 |
| UCCUGACAUGAGGAUCACCCAUGUUAGGAUAUGGCUUAGGGCGCGUCUGUGUGUUGGGUUAGAAGGGAUGUGGG | 17.6 | 16.8 |  |  |
| AGAUUCAUGGCCCGUUUGGGCUCACAUGAGGAUCACCCAUGUGAGGAUAUGACGUACCUGACUCGUCAGAAGGCGCAUGCGAAA | 7.48 | 15.7 |  |  |
| GUCAGCUCGUGAGGAUAUACAACACUGCUUCGGCAGUGUAUUAAGAUCACAUGAGGAUCACCCAUGUAGAAGGCACGAGCAGAU | 13.4 | 258 |  |  |

Reference: the EternaBench riboswitch data
